The list is not random: actives were taken first. Their share in the collection is about 3.8%.
KCNQ1 act = potentiators or activators of human KCNQ1 potassium channel; B-score at 10 µM; hit rate 0.35% among 310,000; CHO-K1 KCNQ1, thallium flux FluxOR fluorescence; active compounds read high; AID 2648;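 active means fluorescence ratio B-score, a plate-corrected score, at least three library SD, with initial intensity B-score within 5 SD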
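Medium – assay buffer, equal DMSO in all wells · Material – CHO-K1 cell line with stable KCNQ1 potassium channel expression · Signal – kinetic FluxOR thallium fluorescence, 10-s 1-Hz baseline, 110-s post-stimulus read · Compound – single concentration per compound, DMSO matched to controls · Schedule – 37 °C overnight plating, 90-min dark dye load, 20-min compound pretreatment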
Kir21 block = blocks the mouse Kir2.1 inward-rectifier potassium channel; P35561; HEK293-Kir2.1, FluxOR thallium flux fluorescence; active compounds read low; B-score at 10 µM; hit rate 0.85% among 310,000; AID 1672;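 active means fluorescence ratio B-score at or below minus 3 SD of library scores, with starting-brightness B-score within 2 SD, cut at about -4.2 in these data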;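 further: channel flux triggered by added potassium and thallium sulfate stimulus; B-score of peak minus minimum fluorescence over baseline after thallium stimulus; more negative B-score means stronger Kir2.1 block with less thallium influx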
Target sequence (P35561 whole entry, looked up): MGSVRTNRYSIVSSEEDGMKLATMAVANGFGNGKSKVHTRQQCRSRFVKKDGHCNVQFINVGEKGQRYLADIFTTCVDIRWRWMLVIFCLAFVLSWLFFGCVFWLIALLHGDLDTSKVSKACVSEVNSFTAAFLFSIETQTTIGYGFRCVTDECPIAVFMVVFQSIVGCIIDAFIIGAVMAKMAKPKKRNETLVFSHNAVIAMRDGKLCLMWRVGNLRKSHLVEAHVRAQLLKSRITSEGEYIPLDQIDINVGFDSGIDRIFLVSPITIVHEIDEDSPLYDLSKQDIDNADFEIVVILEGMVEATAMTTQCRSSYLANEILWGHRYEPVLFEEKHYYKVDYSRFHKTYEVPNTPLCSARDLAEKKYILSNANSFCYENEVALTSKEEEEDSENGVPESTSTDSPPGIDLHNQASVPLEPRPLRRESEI
hERG rescue = compounds protecting human hERG from proarrhythmic drug block | Q12809 | CHO-hERG, FluxOR thallium flux, dofetilide IC70 present | activation (rescue from dofetilide block), less the hit threshold, % at 10 µM | hit rate 0.51% among 310,000 | AID 1511;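 active means activation above the mean of controls blocked by dofetilide plus 5 SD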;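 further: thallium influx through hERG after potassium depolarization seen as dye fluorescence rise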
KCNK3 inh = human KCNK3 channel inhibition, primary screen | O14649 | CHO-KCNK3 thallium flux, FluxOR fluorescence; active compounds read low | B-score at 10 µM | hit rate 0.84% among 340,000 | AID 602410;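 active means B-score under library mean minus 4 SD, starting fluorescence ratio at most library mean plus 5 SD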;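 further: more negative B-score means stronger inhibition of thallium flux through KCNK3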
KCNQ1 block = inhibitors of human KCNQ1 potassium channel; P51787; CHO-K1 KCNQ1, FluxOR thallium flux fluorescence; active compounds read high; B-score at 10 µM; hit rate 1.3% among 310,000; AID 2642;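 active means compounds whose thallium flux B-score, printed positive for inhibition, exceeds three library SD while starting fluorescence stays within three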;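 further: channel opened by potassium depolarization with thallium stimulus after 20 min compound exposure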
KCNK9 block = human KCNK9 channel inhibition; Q9NPC2; HEK293 KCNK9, FluxOR thallium flux fluorescence; active compounds read low; B-score at 10 µM; hit rate 1.2% among 310,000;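 active means ratio B-score over 3 SD below the library mean, with starting fluorescence within 5 SD of its mean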;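 further: negative B-score means less thallium flux so channel inhibition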
KCNK9 inh conf = confirmation of human KCNK9 potassium channel inhibitors; shares compounds with KCNK9 block; HEK293 KCNK9 cells, FluxOR thallium flux fluorescence; hit rate 43% among 4,900; inhibition, % at 10 µM;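 active means thallium signal inhibited by more than 5 SD of the compound-free buffer control wells, on both duplicate plates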
Kir2-1 spec = selectivity of KCNK9 modulators against mouse Kir2.1; Kir2.1 cells, FluxOR thallium flux fluorescence; hit rate 4% among 4,900; inhibition, % at 10 µM; shares compounds with KCNK9 block; AID 492993;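 active means thallium signal drop more than 5 SD beyond the mean of the no-compound control wells, seen in both duplicate plates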;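 further: signal is fluorescence rise after thallium addition divided by baseline fluorescence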
KCNK9 uninduced = second check of KCNK9 modulator effects in non-induced HEK293 cells; inhibition, % at 10 µM; hit rate 40% among 4,900; shares compounds with KCNK9 block; FluxOR thallium flux;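 active means thallium signal drop beyond 5 SD of the untreated control mean, on both duplicate plates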
Each line names hits and unclear results; the compound was inactive in the other large screens (follow-up assays come after a bar, where shown).

Cn1c(=O)c2nc(-c3ccccc3)c(-c3ccccc3)nc2n(C)c1=O	none
Clc1ccccc1CN(Cc1ccco1)Cc1nnnn1C1CCCC1	KCNK9 block -9.87 | KCNK9 inh conf 59.5% | Kir2-1 spec 47.0% | KCNK9 uninduced 41.0%
O=C(COC(=O)c1ccc(Cl)nc1)NNC(=O)c1ccc(Cl)cc1	none
Cc1cc2[nH]c3c4ccccc4nc(C)c3c2cc1C	none (no result: KCNQ1 act, Kir21 block, hERG rescue, KCNQ1 block, KCNK9 block)
O=S(=O)(c1cccc2nsnc12)N1CCN(Cc2ccccc2)CC1	none | KCNK9 inh conf inactive | Kir2-1 spec inactive | KCNK9 uninduced inactive
CN(c1ccccc1)c1nc2ccsc2c(=O)s1	none | KCNK9 inh conf inactive | Kir2-1 spec inactive | KCNK9 uninduced inactive
O=C1C2C(c3cccc(/C=C/c4ccccc4)c3)CC=CC2C(c2ccc3ccccc3c2)N1Cc1ccccc1 (centres undefined)	none
CCc1ccc(NC(=O)C(=O)N/N=C(\C)CC(=O)NCc2ccc(Cl)cc2)cc1	none
Cc1c(N=NC2=C(O)CC(C)(C)CC2=O)cc2c(c1[N+](=O)[O-])C(C)(C)CC2(C)C	KCNQ1 block 6 | KCNK9 inh conf inactive | Kir2-1 spec inactive | KCNK9 uninduced inactive
COc1ccccc1C(=O)NCCC(=O)N(C)CC(=O)Nc1ccc(C)cc1	none
COc1cccc(CNC(=O)C(Cc2ccccc2)n2cccc2)c1 (centres undefined)	none | KCNK9 inh conf inactive | Kir2-1 spec inactive | KCNK9 uninduced inactive
CCOC(=O)[C@@H]1[C@H]2COc3ccc(Br)cc3[C@H]2N2C(=O)N(c3ccc(Br)cc3)C(=O)[C@]12C	KCNK9 block -16 | KCNK9 inh conf 70% | Kir2-1 spec inactive | KCNK9 uninduced 28%
O=C1ON=C(c2ccc(Cl)cc2)/C1=C/c1ccc(O)cc1	Kir21 block -6.1, KCNQ1 block 8 (no result: KCNK3 inh) | KCNK9 inh conf inactive | Kir2-1 spec inactive | KCNK9 uninduced inactive
Cc1cccc2sc(N(CCN(C)C)C(=O)c3cc(Cl)sc3Cl)nc12	none | KCNK9 inh conf inactive | Kir2-1 spec inactive | KCNK9 uninduced inactive
COc1cc(S(=O)(=O)N2CCN(Cc3ccc4c(c3)OCO4)CC2)c(C)cc1C	none | KCNK9 inh conf inactive | Kir2-1 spec inactive | KCNK9 uninduced inactive
COc1ccccc1CNC(=O)CSCc1cnn(-c2ccccc2)c1-n1cccc1	Kir21 block -5.8 | KCNK9 inh conf inactive | Kir2-1 spec inactive | KCNK9 uninduced inactive
CS(=O)(=O)N(CC(=O)N1CCc2ccccc2C1)c1ccc(Cl)cc1F	none
COc1cc(Cl)ccc1OCc1cc(C(=O)NCC(C)c2ccccc2)no1 (centres undefined)	none | KCNK9 inh conf inactive | Kir2-1 spec inactive | KCNK9 uninduced inactive
CCNc1nc(CSc2ccccc2)nc2sc(C)c(C)c12	none
COc1cc(-c2nc(-c3ccc4c(c3)-c3ccccc3S4(=O)=O)c(-c3ccccc3)[nH]2)cc(OC)c1O	KCNK3 inh -10, KCNQ1 block 6, KCNK9 block -16 | KCNK9 inh conf 69% | Kir2-1 spec inactive | KCNK9 uninduced 28%
CC1CN(S(=O)(=O)c2ccc(C(=O)NC3CCCCC3)cc2)CC(C)O1 (centres undefined)	none (no result: KCNQ1 act, Kir21 block, hERG rescue, KCNQ1 block, KCNK9 block)
O=S(=O)(NCC(c1ccco1)N1CCN(c2ccccc2F)CC1)c1ccc(F)cc1 (centres undefined)	KCNK9 block -13 | KCNK9 inh conf 46% | Kir2-1 spec inactive | KCNK9 uninduced 34%
Cc1ccc(C)c(C(=O)COC(=O)C2CCN(c3ccc(C(F)(F)F)cn3)CC2)c1	none | KCNK9 inh conf inactive | Kir2-1 spec inactive | KCNK9 uninduced inactive
COC(=O)C1=C(N)Oc2cc(C)n(CC3CCCO3)c(=O)c2C1c1ccc(Cl)c(Cl)c1 (centres undefined)	KCNK9 block -9.1 | KCNK9 inh conf 35% | Kir2-1 spec inactive | KCNK9 uninduced 52%
CCOC(=O)c1cnc2ccc(OC)cc2c1NCc1ccccc1	none | KCNK9 inh conf inactive | Kir2-1 spec inactive | KCNK9 uninduced inactive
CCOc1ccc2nc(N3C(=O)/C(=C/c4ccccc4)NC3=S)sc2c1	KCNQ1 act 134, hERG rescue 44.7 | KCNK9 inh conf inactive | Kir2-1 spec inactive | KCNK9 uninduced inactive
CCCOc1ccc(-c2c(C(=O)N/N=C(\C)c3ccncc3)nnn2-c2nonc2N)cc1	none
O=c1c2ccccc2c(C=NCc2ccccn2)c(O)n1-c1ccccc1	none
CCCc1ccc(Oc2cn[nH]c2-c2ccc(O)c(C)c2O)cc1	KCNK9 block -9.9 | KCNK9 inh conf 56% | Kir2-1 spec inactive | KCNK9 uninduced 44%
COC(=O)CSc1nnc(NC(=O)C2CC(=O)N(c3ccc(F)cc3)C2)s1 (centres undefined)	none
O=C1c2ccccc2-c2onc3ccc(NCc4ccco4)c1c23	none
C[n+]1cccc(/C=N/Nc2nc(Cl)c(C#N)c(Cl)c2Cl)c1	none | KCNK9 inh conf inactive | Kir2-1 spec inactive | KCNK9 uninduced inactive
Cc1sc(NC(=O)C2CCCCC2)c(C#N)c1-c1ccccc1	none | KCNK9 inh conf inactive | Kir2-1 spec inactive | KCNK9 uninduced inactive
CCCCCCCCCCOC(=O)Cn1c(COc2ccccc2)[n+](C)c2ccccc21	Kir21 block -13.5, KCNQ1 block 8, KCNK9 block -14.7 | KCNK9 inh conf 72.0% | Kir2-1 spec 75.0% | KCNK9 uninduced 33.5%
COc1cccc(C(=O)C2CCCN(Cc3cccc(-n4nc(C)cc4C)c3)C2)c1 (centres undefined)	none | KCNK9 inh conf inactive | Kir2-1 spec inactive | KCNK9 uninduced inactive
S=C(NCCc1ccccc1)N/N=C/c1ccccc1Cl	none | KCNK9 inh conf inactive | Kir2-1 spec inactive | KCNK9 uninduced inactive
O=C(CCNC(=O)Cn1ccc2ccccc2c1=O)NCCc1ccccc1Cl	none
CCOc1cc(/C=C2\C(=O)N(CCc3ccc(OC)c(OC)c3)C(C)=C2C(=O)OC)ccc1O	none
Cc1nc(CS(=O)(=O)c2ccccn2)sc1C(=O)NNC(=O)c1ccc(Cl)cc1	none
CC1CCCCN1C(=O)CN1CCC(c2nc3ccc(Cl)cc3[nH]2)CC1 (centres undefined)	none
CCOc1cc(CNc2ccccc2)cc(Br)c1OCC(=O)NC(C)(C)C	none
COc1ccc(CNCc2ccncc2)c(OC)c1	none
Cc1cc(C)nc(SCCCNCc2c(F)cccc2Cl)n1	none
CC1CC2C(C(O)CC3(C)C2CCC3(O)C(=O)CO)C2(C)C=CC(=O)C=C12 (centres undefined)	none (no result: KCNQ1 act, Kir21 block, hERG rescue, KCNQ1 block, KCNK9 block)
Cc1ccc2ccc(C(Nc3ccccn3)c3ccccc3)c(O)c2n1 (centres undefined)	none | KCNK9 inh conf inactive | Kir2-1 spec inactive | KCNK9 uninduced inactive
Cn1c2c(c(=O)[nH]c1=O)C(c1cccc(O)c1)C1=C(N2)c2ccccc2C1=O (centres undefined)	none (no result: KCNQ1 act, Kir21 block, hERG rescue, KCNQ1 block, KCNK9 block)

Bioassay records as filed in PubChem BioAssay.
